Reference: ChEMBL document CHEMBL1143813, “Assessment and continued validation of the malaria SYBR green I-based fluorescence assay for use in malaria drug screening” (Antimicrob Agents Chemother, 2007)
Converted amounts (≈) assume the structure as drawn.

Experiments:
Type in all cases: functional, organism-based
[1] = test system: Plasmodium falciparum; assay: (§1) In vitro antimalarial activity against Plasmodium falciparum W2 after 72 hrs in SYBR green fluorescence assay; details: W2, 72 h
Method in brief: (§2)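 P. falciparum D6 or W2 at late-ring/early-trophozoite stage, conditioned 3–4 days in the test medium (TCM, TCMA with Albumax I in place of plasma, FAF folic acid/pABA-free, or FAFA). Cultured 72 h at 37°C (5% CO₂, 5% O₂, N₂) with 11 twofold drug dilutions, 1% parasitemia, 2% hematocrit. SYBR green I lysis buffer added, 1 h at room temperature, RFU read. Plate-edge wells excluded.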

[2] = test system: Plasmodium falciparum; assay: (§3) In vitro antimalarial activity against Plasmodium falciparum D6 after 72 hrs in SYBR green fluorescence assay; details: D6, 72 h; method in brief: as §2
[3] = test system: Plasmodium falciparum; assay: as §1; details: W2, 72 h; remark: listed apart in the source
[4] = test system: Plasmodium falciparum; assay: Antimalarial activity against Plasmodium falciparum W2 as reduced [3H]hypoxanthine uptake after 72 hrs
[5] = test system: Plasmodium falciparum; assay: as §3; details: D6, 72 h; method in brief: as §2; remark: listed apart in the source
[6] = test system: Plasmodium falciparum; assay: In vitro antimalarial activity against Plasmodium falciparum W2 after 72 hrs by SYBR green fluorescence assay; details: W2, 72 h; method in brief: as §2
[7] = test system: Plasmodium falciparum; assay: as §3; details: D6, 72 h; method in brief: as §2; remark: listed apart in the source
[8] = test system: Plasmodium falciparum; assay: In vitro antimalarial activity against Plasmodium falciparum D6 after 72 hrs by SYBR green fluorescence assay; details: D6, 72 h; method in brief: as §2
[9] = test system: Plasmodium falciparum; assay: Antimalarial activity against Plasmodium falciparum D6 as reduced [3H]hypoxanthine uptake after 72 hrs
[10] = test system: Plasmodium falciparum; assay: as §1; details: W2, 72 h; remark: listed apart in the source

Compound	IC50 [1]	IC50 [2]	IC50 [3]	IC50 [4]	IC50 [5]	IC50 [6]	IC50 [7]	IC50 [8]	IC50 [9]	IC50 [10]
C=CC1CN2CC[C@H]1C[C@H]2[C@H](O)c1ccnc2ccc(OC)cc12 (single isomer, unassigned) [QUININE]	167 ng/mL (≈ 0.516 µM)	15.8 ng/mL (≈ 0.0487 µM)	162 ng/mL (≈ 0.5 µM)	36 ng/mL (≈ 0.111 µM)	14.9 ng/mL (≈ 0.0459 µM)	128 ng/mL (≈ 0.396 µM)	11.9 ng/mL (≈ 0.0367 µM)	11.3 ng/mL (≈ 0.0348 µM)	5 ng/mL (≈ 0.0154 µM)	
C[C@@H]1CC[C@H]2[C@@H](C)C(=O)O[C@@H]3O[C@@]4(C)CC[C@@H]1[C@]32OO4 [ARTEMISININ]	1 ng/mL (≈ 0.00354 µM)	1.25 ng/mL (≈ 0.00443 µM)	1.2 ng/mL (≈ 0.00425 µM)	1.7 ng/mL (≈ 0.00602 µM)			1.6 ng/mL (≈ 0.00567 µM)		2.4 ng/mL (≈ 0.0085 µM)	1.1 ng/mL (≈ 0.0039 µM)
CC[C@H]1OC(=O)[C@H](C)[C@@H](O[C@H]2C[C@@](C)(OC)[C@@H](O)[C@H](C)O2)[C@H](C)[C@@H](O[C@@H]2O[C@H](C)C[C@H](N(C)C)[C@H]2O)[C@](C)(O)C[C@@H](C)CN(C)[C@H](C)[C@@H](O)[C@]1(C)O [AZITHROMYCIN]	1620 ng/mL (≈ 2.17 µM)	10100 ng/mL (≈ 13.5 µM)	1850 ng/mL (≈ 2.47 µM)	5500 ng/mL (≈ 7.34 µM)	10100 ng/mL (≈ 13.4 µM)	2730 ng/mL (≈ 3.65 µM)	14400 ng/mL (≈ 19.2 µM)	15300 ng/mL (≈ 20.4 µM)	3750 ng/mL (≈ 5 µM)	4490 ng/mL (≈ 5.99 µM)
Nc1ccc(S(=O)(=O)c2ccc(N)cc2)cc1 [DAPSONE]			156 ng/mL (≈ 0.629 µM)	124 ng/mL (≈ 0.5 µM)	3.1 ng/mL (≈ 0.0125 µM)		10.2 ng/mL (≈ 0.0411 µM)		2.9 ng/mL (≈ 0.0117 µM)	242 ng/mL (≈ 0.973 µM)
C[C@H]1c2cccc(O)c2C(=O)C2=C(O)[C@]3(O)C(=O)C(C(N)=O)=C(O)[C@@H](N(C)C)[C@@H]3[C@@H](O)[C@@H]21.O [DOXYCYCLINE]	2410 ng/mL	1180 ng/mL	1860 ng/mL	814 ng/mL	857 ng/mL	2280 ng/mL	1850 ng/mL	2370 ng/mL	483 ng/mL	2130 ng/mL
O[C@@H](c1cc(C(F)(F)F)nc2c(C(F)(F)F)cccc12)[C@H]1CCCCN1 [MEFLOQUINE]	16.2 ng/mL (≈ 0.0428 µM)	43.7 ng/mL (≈ 0.116 µM)	17.4 ng/mL (≈ 0.046 µM)	2.3 ng/mL (≈ 0.00608 µM)	32.8 ng/mL (≈ 0.0867 µM)	8.9 ng/mL (≈ 0.0235 µM)	16 ng/mL (≈ 0.0423 µM)	19.9 ng/mL (≈ 0.0526 µM)		9.7 ng/mL (≈ 0.0256 µM)
CCc1nc(N)nc(N)c1-c1ccc(Cl)cc1 [PYRIMETHAMINE]				11.9 ng/mL (≈ 0.0478 µM)	0.5 ng/mL (≈ 0.00201 µM)		0.4 ng/mL (≈ 0.00161 µM)		0.1 ng/mL (≈ 0.000402 µM)	37.6 ng/mL (≈ 0.151 µM)
COc1ncnc(NS(=O)(=O)c2ccc(N)cc2)c1OC [SULFADOXINE]			1640 ng/mL (≈ 5.29 µM)	1110 ng/mL (≈ 3.59 µM)	10.5 ng/mL (≈ 0.0338 µM)		2.4 ng/mL (≈ 0.00773 µM)		16 ng/mL (≈ 0.0516 µM)	2420 ng/mL (≈ 7.79 µM)
